# From PubChem
# NSD2 HMT inh = blocks human histone methyltransferase NSD2 | NSD2 peptide methylation, AlphaScreen, 120 min | inhibition, % at 12.5 µM | 310,000 compounds, 0.54% hits
# HCV NS3 hel inh = HCV NS3 helicase inhibition; 290,000 compounds, 0.56% hits; NS3 helicase DNA unwinding, Cy5 molecular beacon fluorescence; inhibition, % at 10.9 µM;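 active = inhibition above the mean of all tested compounds plus 3 SD, set per campaign, cut at about 35% in these data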;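 also: 0% = DMSO wells and 100% = thioflavine S control wells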
#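 Measured by: Cy5 fluorescence, 0 and 60 min reads / Assay system: NS3 helicase fragment of HCV / Control set: low DMSO, high thioflavine S at 110 µM / Times: 1 h reaction at 25 °C, ATP-initiated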
# CASP6 VEID inh = blocks human caspase-6 cleavage activity | 350,000 compounds, 0.53% hits | purified caspase-6, Z-VEID-R110 cleavage fluorescence | AID 686996 | inhibition, % at 12.5 µM | P55212;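 active = mean inhibition across replicates at least about 35%, with every replicate also reaching that limit, limit read from the data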;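 also: 0% = median of neutral control wells and 100% = no fluorescence left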
# Target sequence (P55212 24-179 limits assumed): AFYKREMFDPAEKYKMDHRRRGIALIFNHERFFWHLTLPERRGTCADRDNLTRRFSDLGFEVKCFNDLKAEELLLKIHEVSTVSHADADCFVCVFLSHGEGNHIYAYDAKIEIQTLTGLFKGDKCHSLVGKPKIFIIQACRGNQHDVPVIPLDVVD
# Target sequence (P55212 194-293 limits assumed): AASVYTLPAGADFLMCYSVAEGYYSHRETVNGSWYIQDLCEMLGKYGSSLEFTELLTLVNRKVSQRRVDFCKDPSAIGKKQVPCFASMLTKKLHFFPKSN
# DNMT1 inh = inhibitors of human DNMT1; DNMT1 molecular beacon, Hinp1I cleavage, fluorescence; inhibition (reported as % activation of signal), % at 10 µM; 360,000 compounds, 0.83% hits
# Beacon interf DR = shows spectral interference in the DNMT1 beacon assay; shares compounds with DNMT1 inh; molecular beacon fluorescence, spectral interference counter-screen; IC50, µM; 200 tested, under 10 active; AID 602382; call rule not given here
# DNMT1 inh conf = confirmation of human DNMT1 inhibitors. DNMT1 molecular beacon HinP1I cleavage, fluorescence. shares compounds with DNMT1 inh. AID 602385. inhibition, % at 10 µM. 2,300 compounds, 8% hits;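 active = average inhibition of at least 30% in the single-concentration confirmation test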
# DNMT1 interf = beacon fluorescence artifact counter-screen; shares compounds with DNMT1 inh; DNMT1 molecular beacon spectral interference counterscreen, fluorescence 485/520; activation (fluorescence interference), % at 10 µM; 2,300 compounds, 1% hits; AID 602387;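 active = activation of at least 30% at 10 µM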;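 also: DNMT1 catalytic domain with a HinP1I cleavage step and a FAM/dabcyl DNA beacon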
# Starred values were filed as active, the others as inactive; / = no result given. Most compounds without a hit are left out; they make up all but 1.5% or so of the library. Rule as the data show it, unless noted: active = inhibition above about 50%; inactive = the rest.
SMILES,NSD2 HMT inh,HCV NS3 hel inh,CASP6 VEID inh,DNMT1 inh,DNMT1 inh conf,DNMT1 interf,others
Cn1c(-c2ccccc2)cc(=O)n1-c1ccccc1,-1,/,-8,70*,7,5,
O=C(NC[C@H]1CC[C@@H]2[C@@H](CN2Cc2ccccc2F)O1)C1CC1,/,/,0,/,/,/,
CCc1cc2c(=O)n3c(nc2s1)-c1[nH]c2ccc(OC)cc2c1CC3,-1,-18,-1,76*,5,5,
CC1=NN(c2ccccc2)C(=O)/C1=C/c1ccc(-c2ccc(C)c(C(=O)O)c2)o1,17,/,4,/,/,/,
Cc1noc(C)c1NC(=O)NCC[C@@H]1CC[C@H](NC(=O)c2ccc(F)cc2)[C@H](CO)O1,/,/,-92,/,/,/,
Cc1cc(=O)oc2c3c(cc(OCC(=O)NC(Cc4ccc(Cl)cc4)C(=O)O)c12)OC(C)(C)CC3 (stereo not drawn),/,-25,0,98*,1,0,
Cc1nc(NCc2cccnc2)c2c3c(sc2n1)CCCC3,-3,6,7,51*,1,-5,
CC(/C=C1\SC(=S)N(c2ccc(C(=O)O)cc2)C1=O)=C\c1ccccc1,/,4,25,110*,6,0,
C[C@H](CO)N1C[C@H](C)[C@@H](CN(C)C(=O)NC2CCCCC2)Oc2ccc(NC(=O)Nc3ccc(F)cc3)cc2C1=O,/,/,0,/,/,/,
N#Cc1c2ccc(OCC(=O)NCc3ccco3)cc2n2ccccc12,6,15,16,62*,1,0,
COC(=O)CN1C(=O)[C@H]2[C@@H](c3ccc(C)o3)N3C(=O)CN(CCO)C(=O)[C@@]3(C)[C@H]2C1=O,/,9,0,103*,2,4,
CC(=O)CN1C(=O)NC2(CCCc3ccccc32)C1=O (stereo not drawn),-10,5,4,1,/,/,
Cc1cc(N)n(-c2ccc(Oc3ccccc3)c(S(=O)(=O)O)c2)n1,38,24,38*,49,0,2,
CCCOc1ccc(C2C(C(=O)c3ccco3)=C(O)C(=O)N2CCN2CCOCC2)cc1OC (stereo not drawn),-4,8,/,/,/,/,
Cc1cc(Cl)ccc1OCC(=O)Nc1cccc(S(=O)(=O)NC2=NCCCCC2)c1,-3,/,1,95*,3,2,
O=C(N/N=C/c1cccc([N+](=O)[O-])c1)c1cc2ccccc2o1,0,-4,-1,94*,1,0,
O=c1c2c([nH]c3ccccc13)C(=C1CCCC1)CC2,/,11,/,92*,7,4,
COc1cccc(/C=C(\C#N)c2nc3ccc(C)cc3[nH]2)c1OCC(=O)O,-4,29,4,0,/,/,
COCC#Cc1ccc2c(c1)O[C@@H](CN(C)C(=O)c1ccccc1)[C@H](C)CN([C@@H](C)CO)S2(=O)=O,/,/,-1,/,/,/,
Cc1cc2ccccc2n2c(SCC(=O)Nc3ccc(S(=O)(=O)N4CCCCC4)cc3)nnc12,8,-7,/,8,/,/,
COc1ccc(-c2cc(-c3ccccc3)nc3ncnn23)cc1,/,-2,5,4,/,/,
CCCCOc1ccc(/C=C(\C(=O)O)c2ccc(S(=O)(=O)N3CCCC3)s2)cc1,3,/,9,2,/,/,
COc1cc(OC)cc(C(=O)NC(C(=O)OCn2nnc3ccccc3c2=O)C(C)C)c1 (stereo not drawn),-4,/,0,87*,5,3,
Cc1ccc(C)c(OCC(=O)N/N=C/c2c(C)nn(-c3ccccc3)c2Cl)c1C,-5,0,/,53*,0,0,
COc1c(CC=C(C)C)cc(C2CC(=O)c3c(O)cc(O)cc3O2)cc1CC=C(C)C (stereo not drawn),/,/,-1,-29,/,/,
SMILES,NSD2 HMT inh,HCV NS3 hel inh,CASP6 VEID inh,DNMT1 inh,DNMT1 inh conf,DNMT1 interf,others
C[C@@H]1CN([C@H](C)CO)C(=O)c2cc(NC(=O)Nc3cccc4ccccc34)ccc2O[C@@H](C)CCCCO[C@@H]1CN(C)S(=O)(=O)c1ccc(F)cc1,/,/,3,/,/,/,
COc1cccc(S(=O)(=O)N[C@@H]2CC[C@@H](CCn3cc(-c4ccccn4)nn3)O[C@H]2CO)c1,/,/,-1,/,/,/,
CN(C)CC(=O)N1CC2(C1)[C@@H](c1ccccc1)[C@@H](CO)N2S(=O)(=O)c1ccccc1,/,/,-1,/,/,/,
C=CCOC(=O)c1cc(-c2ccc(/C=C3\C(=O)NC(=O)C(C#N)=C3C)o2)ccc1Cl,42,10,/,105*,97*,-3,Beacon interf DR=>99
O=C(N/N=C/c1ccc(Br)cc1)c1ccc(NC(=O)c2ccccc2)cc1,0,/,1,74*,-1,-6,
O=C(O)/C=C/c1ccc([N+](=O)[O-])o1,41,6,61*,75*,5,2,
Cc1ccc(S(=O)(=O)N2C[C@H](O)COC[C@@H]3O[C@@H](CC(=O)NCCN4CCCCC4)CC[C@H]32)cc1,/,/,-18,/,/,/,
O=C(C[C@H]1C/C=C\C[C@H](NC(=O)OCC2c3ccccc3-c3ccccc32)C(=O)O[C@H](c2ccccc2)CNC1=O)N[C@H](CO)Cc1ccccc1,/,/,/,57*,6,-4,
C[C@H](CO)N1C[C@H](C)[C@H](CN(C)C(=O)NC2CCCCC2)Oc2c(NC(=O)C3CCCCC3)cccc2C1=O,/,/,-2,/,/,/,
C[C@H]1CN([C@@H](C)CO)C(=O)Cc2cc(NC(=O)Nc3ccc4c(c3)OCO4)ccc2O[C@@H]1CN(C)CC1CCCCC1,/,/,-1,/,/,/,
COc1cccc(NC(=O)N[C@@H]2C=C[C@@H](CC(=O)NCc3ccccn3)O[C@@H]2CO)c1,/,/,1,/,/,/,
CC(C)Oc1ccc(S(=O)(=O)N2CCOCC2)cc1NC(=O)CC1CCCC1,-1,/,1,-2,/,/,
O=C(COC(=O)/C=C/c1ccc(Br)o1)Nc1ccc2[nH]c(=O)[nH]c2c1,0,/,0,82*,14,2,
COc1ccc2nc(-c3ccco3)c(-c3ccco3)nc2c1,-6,29,47*,98*,5,2,
CC(=O)Nc1c(S(=O)(=O)c2ccccc2)c2nc3ccccc3nc2n1Cc1ccccc1,-2,5,/,-2,/,/,
